From PubChem
PfHsp90 set2: inhibits growth of yeast expressing Plasmodium falciparum Hsp90. inhibition, % at 9.4 µM. 0.32% of 310,000 active. S. cerevisiae expressing PfHsp90, BacTiter-Glo ATP, 48 h; yeast lacking PDR1 and PDR3 efflux regulators;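 active = every replicate shows inhibition above about 80%, whatever the replicate mean, limit read from the data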;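 note: 0% = DMSO neutral controls and 100% = 20 µM radicicol positive controls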
Env fusion inh: inhibitors of HIV Env-mediated cell fusion; HeLa-JRFL Env/CEM21 cell fusion, luciferase; inhibition, % at 12.3 µM; 1.1% of 360,000 active; AID 651610;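 active = mean replicate inhibition score of at least 50 and every replicate individually at or above 50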;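 note: 0% = plate neutral controls and 100% = maraviroc near 300 nM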
N-glyco inh: blocks N-linked glycosylation in D54 reporter cells | D54 ERlucT glycosylation luciferase reporter, 24 h; percent of 100 nM tunicamycin response | reporter increase, % at 12.5 µM | 0.23% of 360,000 active;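 active = mean luciferase reporter signal, scaled so untreated is 0 and the glycosylation-blocking control 100, at or above a set limit in every replicate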;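 note: luciferase carries N-glycosylation sites so blocking glycosylation raises the light; 0% = median of neutral control wells and 100% = median of 100 nM tunicamycin wells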
Arr AP2 block: human beta-arrestin and AP2 interaction inhibition | FITC-arrestin peptide / GST-AP2 beads, flow cytometry; AP2 beta2 appendage carries R879A mutation | inhibition, % at 10 µM | 0.31% of 340,000 active | AID 504490;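 active = inhibition above a set limit, near 3 SD of compounds lacking own fluorescence, cut at about 54% in these data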;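 note: plate controls were DMSO wells for no effect and 5 µM unlabelled arrestin peptide for full effect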
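test system = AP2 appendage R879A on GSH beads | buffer or medium = PBS plus Tween 20 (0.05%) and BSA (0.1%) | incubation = 12 min plus 1 h, RT | detection = bead flow cytometry, FITC channel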
PAX8 inh HTS: lowers PAX8-driven luciferase in RMG-I cells; RMG-I TPO-luciferase reporter, SteadyGlo, 24 h; 1.2% of 360,000 active; inhibition, % at 12.6 µM;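 active = mean replicate inhibition at least 60% with every replicate also reaching 60%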;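 note: luciferase light reporting Pax8 driven TPO promoter activity; plate controls were median of neutral control wells for no effect and mitoxantrone controls for full effect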
Rtt109 HAT inh: blocks Candida albicans Rtt109/Vps75 acetyltransferase activity | Q5AAJ8 | purified Rtt109/Vps75, ThioGlo CoA-SH fluorescence, 4 h | inhibition, % at 34.9 µM | 0.16% of 330,000 active | AID 540336;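 active = inhibition of at least 50% in every replicate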
Target sequence (Q5AAJ8 whole entry, looked up): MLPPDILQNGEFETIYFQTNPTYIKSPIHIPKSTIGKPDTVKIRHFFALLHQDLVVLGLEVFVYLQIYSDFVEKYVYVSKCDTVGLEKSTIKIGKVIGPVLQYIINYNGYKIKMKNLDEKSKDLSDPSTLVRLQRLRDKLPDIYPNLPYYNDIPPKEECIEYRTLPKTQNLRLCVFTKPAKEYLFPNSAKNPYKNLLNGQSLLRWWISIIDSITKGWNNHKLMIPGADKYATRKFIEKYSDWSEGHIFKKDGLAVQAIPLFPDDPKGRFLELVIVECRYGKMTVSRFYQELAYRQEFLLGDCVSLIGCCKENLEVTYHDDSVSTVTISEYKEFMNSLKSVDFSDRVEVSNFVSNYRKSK
Active calls of the source: *; [ ] = remark or other dose. The list is not random: actives were taken first. Their share in the collection is about 2.3%.

Results for Cc1ccc(NC(=O)c2ccc(-c3nn(C)c(=O)c4ccccc34)cc2)cc1 ?
PfHsp90 set2: -40; Env fusion inh: 75*; N-glyco inh: -3; Arr AP2 block: 10; Rtt109 HAT inh: -19

Results for CCOC(=O)C1=Nc2ccccc2C1=[N+]=[N-] ?
PfHsp90 set2: 122*; N-glyco inh: -9; Arr AP2 block: 8; Rtt109 HAT inh: 1

How did O=C(Cc1ccccn1)N1CC(=O)N2[C@@H](CO)[C@H](c3ccc(C#CC4CC4)cc3)[C@@H]2C1 do in these assays?
PAX8 inh HTS: 29

Results for CCN(CC)CC(C)(C)C(=O)/C=C/c1ccc(/C=C/C(=O)C(C)(C)CN(CC)CC)cc1 ?
PfHsp90 set2: -3; Env fusion inh: 55*; N-glyco inh: -19; Arr AP2 block: -4; PAX8 inh HTS: 123*; Rtt109 HAT inh: 6

How did C[C@@H]1CCCCO[C@H](CN(C)C(=O)Nc2ccc(C(F)(F)F)cc2)[C@H](C)CN([C@H](C)CO)C(=O)c2cc(NC(=O)Nc3cccc4ccccc34)ccc2O1 do in these assays?
Env fusion inh: 9[16.7 µM]; PAX8 inh HTS: 6

What do the screens show for `COc1cccc(S(=O)(=O)N2CCC3(CC2)CN(C(=O)Nc2cccc(F)c2)[C@@H](CO)c2[nH]c4cc(OC)ccc4c23)c1`?
Env fusion inh: 72*[16.7 µM]

Results for C/C(=N\NS(=O)(=O)c1ccc([N+](=O)[O-])cc1)c1c[nH]c2ccccc12 ?
PfHsp90 set2: -20; Env fusion inh: -1; N-glyco inh: 0; Arr AP2 block: 16; PAX8 inh HTS: 4; Rtt109 HAT inh: 3

Results for CO[C@@H]1CN(C)C(=O)c2ccc(NC(=O)NC3CCCCC3)cc2OC[C@@H](C)N(CCc2ccccc2)C[C@H]1C ?
PAX8 inh HTS: 66*

Results for CCOc1ccccc1C(=O)NC(C(=O)OCC(=O)NNC(=O)c1cccs1)C(C)C (centres undefined) ?
Env fusion inh: -2; N-glyco inh: -3; PAX8 inh HTS: -5

How did CN1CCc2ccccc2Cc2[nH]c3ccccc3c2CC1 do in these assays?
PfHsp90 set2: 16; Env fusion inh: 71*; N-glyco inh: 1; Arr AP2 block: 6; PAX8 inh HTS: 9; Rtt109 HAT inh: 8

What do the screens show for `C[C@H](NC(=O)C[C@@H]1CC[C@@H](NC(=O)c2cccnc2)[C@H](CO)O1)c1ccccc1`?
Env fusion inh: 4[16.7 µM]; PAX8 inh HTS: -23

How did CN(C)CC(=O)Nc1ccc2c(c1)[C@@H]1C[C@@H](CC(=O)NC3CCCCC3)O[C@H](CO)[C@@H]1O2 do in these assays?
Env fusion inh: -16[16.7 µM]; PAX8 inh HTS: -6

Results for CCNC(=O)C[C@@H]1CC[C@@H]2[C@@H](COc3ccc(NC(=O)Cc4cccs4)cc3C(=O)N2C)O1 ?
Env fusion inh: 75*[16.7 µM]; PAX8 inh HTS: 7

What do the screens show for `C=CC[C@H](CC(=O)N(CCO)Cc1ccccc1)C(=O)N[C@H](COC(=O)[C@@H](CC=C)CC(=O)OC(C)(C)C)Cc1c[nH]c2ccccc12`?
PfHsp90 set2: 1; Env fusion inh: 64*; N-glyco inh: -3; Arr AP2 block: 15; PAX8 inh HTS: 47; Rtt109 HAT inh: 6

Results for CCOC(=O)c1c2c(n(Cc3ccccc3)c1C)C(=O)C(=O)c1ccccc1-2 ?
PfHsp90 set2: 2; Env fusion inh: 78*; N-glyco inh: -23; Arr AP2 block: 12; PAX8 inh HTS: 125*; Rtt109 HAT inh: 1

Results for CNc1ccccc1C(C)(C)c1cc(-c2ccc(F)cc2)no1 ?
PfHsp90 set2: 3; Env fusion inh: 66*; N-glyco inh: -8; Arr AP2 block: 21; PAX8 inh HTS: 32; Rtt109 HAT inh: -4

What do the screens show for `COc1ccc(/C=C/C(=O)c2cc(F)ccc2OC(=O)c2ccccc2C)cc1OC`?
PfHsp90 set2: -15; Env fusion inh: -72; N-glyco inh: 4; Arr AP2 block: -14; PAX8 inh HTS: 91*; Rtt109 HAT inh: 6

How did Cc1noc(C)c1S(=O)(=O)Nc1ccc2c(c1)C(=O)N([C@H](C)CO)C[C@H](C)[C@@H](CN(C)S(=O)(=O)c1cn(C)cn1)OCCCC[C@@H](C)O2 do in these assays?
Env fusion inh: -5[16.7 µM]; PAX8 inh HTS: -1

What do the screens show for `COC(=O)[C@]12C[C@H](CC(=O)NCc3ccc(OC)c(OC)c3)C(=O)N(Cc3ccccc3)C1=C[C@H](C(C)(C)C)O[C@@H]2C`?
Env fusion inh: 88*; PAX8 inh HTS: 14

What do the screens show for `Cc1cc(C2=NNC(=NC3CCCCC3)SC2)c(C)n1-c1c(C)n(C)n(-c2ccccc2)c1=O`?
PfHsp90 set2: -4; Env fusion inh: -25; N-glyco inh: -2; Arr AP2 block: 7; PAX8 inh HTS: 8; Rtt109 HAT inh: 2

How did CC(C)(C)C(=O)Nc1ccc(NC(=O)c2ccco2)nc1 do in these assays?
PfHsp90 set2: 19; Env fusion inh: 63*; N-glyco inh: -19; Arr AP2 block: 24; PAX8 inh HTS: 109*; Rtt109 HAT inh: -7

What do the screens show for `CO[C@H]1CN(C)C(=O)c2ccc(NC(C)=O)cc2OC[C@H](C)N(Cc2ccccc2F)C[C@H]1C`?
Env fusion inh: 5[16.7 µM]; PAX8 inh HTS: 9

How did O=S(=O)(/C=C/c1ccccc1)NC1CCCCCC1 do in these assays?
PfHsp90 set2: 99*; Env fusion inh: 1; N-glyco inh: -1; Arr AP2 block: 5; PAX8 inh HTS: 2; Rtt109 HAT inh: 1

Results for Cc1ccc2c(c1)[C@H]1[C@H](CO2)[C@H](c2ccccc2)[C@]2(C)C(=O)N(Cc3ccco3)CC(=O)N12 ?
PfHsp90 set2: -75; Env fusion inh: 17; N-glyco inh: -2; Arr AP2 block: 1; PAX8 inh HTS: 0; Rtt109 HAT inh: -2

How did CO[C@@H]1CN(C)C(=O)c2ccc(NC(=O)c3ccc(-c4ccccc4)cc3)cc2OC[C@H](C)NC[C@@H]1C do in these assays?
Env fusion inh: 30[16.7 µM]; PAX8 inh HTS: 65*

How did O=C(CCl)N=c1sccn1Cc1ccc(Cl)cc1Cl do in these assays?
PfHsp90 set2: -25; Env fusion inh: 84*; N-glyco inh: 9; Arr AP2 block: -3; PAX8 inh HTS: 111*; Rtt109 HAT inh: -3

Results for Cn1c(SCC(=O)NC2CC2)nnc1C(F)(F)F ?
PfHsp90 set2: 21; Env fusion inh: -6; N-glyco inh: 2; Arr AP2 block: -22

How did Cn1c(NCc2ccccc2)nc2c1c(=O)n(Cc1ccc(Br)cc1)c(=O)n2C do in these assays?
PfHsp90 set2: 5; N-glyco inh: -9; Arr AP2 block: -3; Rtt109 HAT inh: -1

Results for COc1ccc(-c2ccc3c(c2)[C@@H]2[C@@H](CCN2S(=O)(=O)c2ccccc2C)[C@H](CO)N3C)cc1 ?
PAX8 inh HTS: -2

What do the screens show for `COc1ccc(-c2nnc(SCc3nnc(-c4ccc(Cl)cc4)o3)n2-c2ccccc2)cc1`?
Env fusion inh: 65*; N-glyco inh: -1; Arr AP2 block: 14; Rtt109 HAT inh: 5

Results for O=C(C[C@@H]1CC[C@@H]2[C@H](COC[C@@H](O)CN2Cc2ccccc2F)O1)NC1CCC1 ?
Env fusion inh: -12[16.7 µM]; PAX8 inh HTS: 3
